Screening data as filed in PubChem.
Sampled rows, rich in hits. Any-hit rate of the full collection: about 0.77%.
bIAP inh = intestinal alkaline phosphatase (bovine) inhibition | purified bovine IAP, CDP-star luminescence, 30 min | inhibition, % at 20 µM | 190,000 tested, under 10 active;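 active = over 50% inhibition of intestinal alkaline phosphatase at 20 µM in the single-dose screen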
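Incubation: 30 min reaction at room temperature / Material: purified bovine intestinal alkaline phosphatase (IAP) enzyme / Input: enzyme at 1/65,000,000 dilution / Dosing: 20 µM single dose / Signal: CDP-star luminescence signal / Reagent: CDP-star chemiluminescent phosphatase substrate, 30 µM final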
hIAP act = increases human intestinal alkaline phosphatase activity. P09923. activation factor at 10 µM. 330,000 compounds, 0.16% hits. AID 2524. purified human IAP, CDP-Star luminescence, 30 min; active compounds read high; 1 = vehicle-only enzyme, 0 = enzyme-free background;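 active = activation factor of the enzyme at least 2-fold when tested at 20 µM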
Target sequence (P09923 whole entry, looked up): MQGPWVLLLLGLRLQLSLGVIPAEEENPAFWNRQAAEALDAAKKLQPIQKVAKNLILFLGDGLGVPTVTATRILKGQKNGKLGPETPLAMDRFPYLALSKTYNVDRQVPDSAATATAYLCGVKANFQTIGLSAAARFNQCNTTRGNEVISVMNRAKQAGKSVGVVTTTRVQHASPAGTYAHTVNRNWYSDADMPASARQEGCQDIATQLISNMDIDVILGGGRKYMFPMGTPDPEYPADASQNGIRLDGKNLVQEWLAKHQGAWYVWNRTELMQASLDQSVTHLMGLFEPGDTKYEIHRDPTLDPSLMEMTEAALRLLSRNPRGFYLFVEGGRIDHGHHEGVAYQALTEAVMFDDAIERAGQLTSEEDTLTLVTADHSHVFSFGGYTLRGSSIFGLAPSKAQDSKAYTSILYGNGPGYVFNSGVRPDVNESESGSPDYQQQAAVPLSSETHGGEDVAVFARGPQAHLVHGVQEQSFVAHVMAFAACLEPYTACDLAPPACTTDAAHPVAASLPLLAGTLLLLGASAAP
mIAP act = mouse IAP activation. muIAP, CDP-Star luminescence, 30 min; active compounds read high; 1 = vehicle-only enzyme signal, 0 = enzyme-free wells. AID 2805. activation factor at 10 µM. 330,000 compounds, 0.24% hits;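 active = activation factor of at least 2 at 20 µM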
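System: mouse IAP enzyme. Reagent: CDP-Star chemiluminescent phosphatase substrate. Benchmarks: DMSO wells, no-enzyme wells. Times: 30 min enzyme-substrate-compound incubation at room temperature. Detection: luminescence from enzymatic CDP-Star hydrolysis. Doses: test compounds delivered from DMSO solution.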
mIAP inh = blocks mouse intestinal alkaline phosphatase; inhibition, % at 10 µM; purified mouse IAP, CDP-Star luminescence, 30 min; 330,000 compounds, 0.2% hits;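 active = inhibition of at least 40% at 10 µM in the primary screen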
bIAP activator = increases bovine intestinal alkaline phosphatase activity | purified bovine IAP, CDP-star luminescence, 30 min; active compounds read high; fold of DMSO-control signal, blank-subtracted | activation factor at 20 µM | 200,000 compounds, 0.17% hits | AID 1016;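 active = activation factor of 2 or more at 20 µM, a signal rise over negative controls twice the positive control's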
hIAP inh = human IAP inhibition. P09923. purified IAP, CDP-Star luminescence, 30 min. inhibition, % at 10 µM. 330,000 compounds, 0.12% hits;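 active = inhibition reaching a set limit with compound at 10 µM in the primary screen, cut at about 35% in these data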
Each line names hits and unclear results; the compound was inactive in the other large screens.

CCCCCCCCCCSc1n[nH]c(NC(C)=O)n1	mIAP act 2.1, bIAP activator 3.3
O=C1C=CC(=C(c2ccc(O)cc2)c2ccc(O)cc2)C=C1	none (no result: bIAP inh, bIAP activator)
CCc1ccc(C(=O)Nc2cc(S(=O)(=O)N3CCOCC3)ccc2N2CCOCC2)cc1	none (no result: bIAP inh, bIAP activator)
Cc1cccc(NC(=S)NC(=O)/C=C/c2ccco2)c1	none
O=C1/C(=C/c2ccc(O)c([N+](=O)[O-])c2)SC(=S)N1Cc1ccccc1	none
COc1ccc(C(C)NC(=S)NCc2ccc(F)cc2)cc1OC (stereo unspecified)	none (no result: bIAP inh, bIAP activator)
C/C=N/NC(=O)c1cc(Br)ccc1O	none
O=C(NCc1ccco1)c1sc(=S)n2c1[nH]c(=O)c1ccccc12	mIAP inh 40
CC(=O)Nc1ccc(C2=NN(c3ccccc3)C(c3ccccc3)C2)cc1 (stereo unspecified)	mIAP act 2.3 (no result: bIAP inh, bIAP activator)
COc1ccc(CCNC(=O)c2cc(-c3ccccc3)c(N3CCOCC3)s2)cc1OC	mIAP act 2.15 (no result: bIAP inh, bIAP activator)
COc1ccc(S(=O)(=O)/N=C2/NC(=O)/C(=C/c3ccco3)S2)cc1	mIAP inh 57
CC(C(=O)NCc1ccco1)n1ccc2cc(S(=O)(=O)N3CCCC3)ccc21 (stereo unspecified)	none (no result: bIAP inh, bIAP activator)
CN(C)c1ccc(C(C(=O)NCc2ccccc2)N(Cc2cccnc2)C(=O)c2snc(C(N)=O)c2N)cc1 (stereo unspecified)	none (no result: bIAP inh, bIAP activator)
Cc1oc(S(=O)(=O)N2CCCCC2)cc1NC(=O)Nc1ccc(F)cc1	mIAP act 2.06 (no result: bIAP inh, bIAP activator)
O=C(Nc1ccccc1C(=O)NC(Cc1ccccc1)C(=O)NC1CCCCCC1)c1ccccc1 (stereo unspecified)	mIAP act 2.3
O=C(C[n+]1ccccc1)N/N=C/c1cc(Br)ccc1O	none (no result: bIAP inh, bIAP activator)
Cc1ccc(OCc2cc(C(=O)N(C)Cc3cnc4ccccn34)no2)cc1C	none (no result: bIAP inh, bIAP activator)
S=C(Nc1cc(Cl)cc(Cl)c1)NC1CCN(Cc2ccccc2)CC1	mIAP act 3.2 (no result: bIAP inh, bIAP activator)
O=C(Nc1ccc2c(c1)CCC2)Nc1ccc(F)cc1F	none (no result: bIAP inh, bIAP activator)
Cc1nc2cc(NC(=O)Nc3ccc(Br)cc3)ccc2o1	mIAP act 2
CCN(C(=O)CO/N=C/c1ccc(OC)cc1OC)c1c(N)n(Cc2ccccc2)c(=O)[nH]c1=O	none (no result: bIAP inh, bIAP activator)
CC(C)(C)OC(=O)NCCCC[C@@H](C(=O)NCCCCCCCCCCC(=O)N1CCN(C(=O)OC(C)(C)C)CC1)n1cc(CCO)nn1	none (no result: bIAP inh, bIAP activator)
Cc1ccc(N=Cc2c(O)c3ccccc3oc2=O)c(C)c1	mIAP inh 46 (no result: bIAP inh, bIAP activator)
Cc1ccccc1NC(=S)NCc1ccc(F)cc1	none (no result: bIAP inh, bIAP activator)
COc1ccc(NC(=S)NNC(=O)CCn2cc([N+](=O)[O-])cn2)cc1	hIAP act 2.1
COc1ccccc1CC(Cc1nc2ccccc2[nH]1)c1nc2ccccc2[nH]1 (stereo unspecified)	bIAP activator 3.6
CC(/C=C/c1ccccc1)=N\Nc1nc2c(c(=O)[nH]c(=O)n2C)n1CCO	none (no result: bIAP inh, bIAP activator)
O=C(O)CCC1c2cc3c4cc2OC2Oc5cc6c(cc51)C(CCC(=O)O)c1cc5c7cc1OC(O6)c1cc6cc(c1)Oc1cc(cc(C(=O)O)c1)Oc1cc8cc(c1)C(Oc1cc(c(cc1C5CCC(=O)O)C3CCC(=O)O)OC(O4)c1cc(cc(c1)Oc1cc(cc(C(=O)O)c1)O8)Oc1cc(cc(C(=O)O)c1)Oc1cc(cc2c1)Oc1cc(cc(C(=O)O)c1)O6)O7 (stereo unspecified)	mIAP inh 48 (no result: bIAP inh, bIAP activator)
O=C(CSc1ccccn1)Nc1ccccc1F	none
COC(=O)c1ccc(NC(=S)NCCC2=CCCCC2)cc1	mIAP act 2.5
C[C@@H]1CN([C@@H](C)CO)C(=O)Cc2cc(NC(=O)Nc3cccc4ccccc34)ccc2O[C@@H]1CN(C)S(C)(=O)=O	mIAP act 2.3 (no result: bIAP inh, bIAP activator)
CC(=O)N1c2ccc(S(=O)(=O)N3CCCC3C(=O)NCc3ccccc3Cl)cc2CC1C (stereo unspecified)	none (no result: bIAP inh, bIAP activator)
Cc1ccc(NC(=S)NCCC(c2ccccc2)c2ccccc2)c(C)c1	mIAP act 4.1
C[C@H]1C(c2ccc(F)cc2)=NN(c2ccccc2)[C@@H]1CO	none (no result: bIAP inh, hIAP act, bIAP activator, hIAP inh)
COc1ccccc1C(=O)NCCC(=O)N(C)Cc1ccc(C)o1	none (no result: bIAP inh, bIAP activator)
Cc1ccc(C)c(C(C)NC(=S)NCc2ccc(F)cc2)c1 (stereo unspecified)	mIAP act 2.2 (no result: bIAP inh, bIAP activator)
COc1ccc(C(C)NC(=S)NCc2ccc(F)cc2)cc1 (stereo unspecified)	none (no result: bIAP inh, bIAP activator)
